Bioassay records as filed in PubChem BioAssay.
An excerpt weighted towards active compounds, which were near 1.2% of everything screened.
CRFR2-BP ag = agonists of CRF-BP/CRF-R2 complex, primary screen, cell-based, HEK293, calcium dye fluorescence, uHTS | hit rate 0.46% among 350,000 | activation, % at 13.2 µM | CRF-binding protein / CRF receptor 2 complex (human) | AID 588473, 2011 | calcium dye fluorescence (FLIPR); percent of saturating CRF peptide response;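 active = activation of at least 50%, plus an integration ratio under a set limit after plate pattern correction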
Tn6 DDE FP = inhibitors of Tn6 peptide binding to fibrin DD(E), primary screen, biochemical, fluorescence polarization, human fibrin, Tn6 probe | Fibrinogen beta chain (Homo sapiens), P02675 | Fibrin DD(E) TRITC-Tn6 fluorescence polarization displacement | inhibition, % at 8.3 µM | hit rate 0.21% among 370,000;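 active = inhibition above a per-campaign cutoff: mean of compounds within control limits plus 3 SD, cut at about 15% in these data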
Target sequence (P02675 whole entry, looked up): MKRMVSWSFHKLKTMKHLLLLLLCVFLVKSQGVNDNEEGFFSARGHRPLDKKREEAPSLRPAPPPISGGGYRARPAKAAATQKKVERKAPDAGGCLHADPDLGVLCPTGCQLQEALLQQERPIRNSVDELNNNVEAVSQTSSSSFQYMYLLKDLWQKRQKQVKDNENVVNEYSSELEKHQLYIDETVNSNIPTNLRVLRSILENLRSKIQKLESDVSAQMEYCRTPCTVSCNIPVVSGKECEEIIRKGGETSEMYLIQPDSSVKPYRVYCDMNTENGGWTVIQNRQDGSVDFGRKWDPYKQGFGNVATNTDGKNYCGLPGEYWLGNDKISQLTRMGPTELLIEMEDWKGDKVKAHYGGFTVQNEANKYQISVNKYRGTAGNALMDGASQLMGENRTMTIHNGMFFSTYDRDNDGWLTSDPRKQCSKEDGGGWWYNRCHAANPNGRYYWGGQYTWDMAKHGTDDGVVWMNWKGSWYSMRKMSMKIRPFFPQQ
DDE Tn7 FP inh = inhibitors of Tn7 peptide binding to fibrin DD(E), primary screen, biochemical, fluorescence polarization, human fibrin, Tn7 probe. FP displacement of FITC-Tn7 peptide from fibrin DD(E); 0% = median of compound wells per plate. hit rate 0.13% among 370,000. inhibition, % at 8.3 µM;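 active = inhibition above the mean of compounds falling within the control limits plus 3 SD of them, cut at about 14% in these data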
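Assay system: Human fibrin DD(E) protein | Medium: Tris buffer with calcium and detergent, pH 7.8 | Reagent: 0.1 µM fluorescent Tn7 | Compound dosing: Single point at 8.3 µM | Times: 10 min preincubation, 3 h with tracer, room temperature | Detection: Fluorescence polarization of the labelled Tn7 tracer | Controls: Aha-Tn7 high control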
CRFBP-R2 block = antagonists of CRF-BP/CRF-R2 complex, primary screen, cell-based, HEK293, calcium dye fluorescence, uHTS; AID 588475, 2011; inhibition, % at 11.8 µM; CRF-induced calcium fluorescence; hit rate 0.59% among 350,000;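 active = inhibition of the ligand-induced calcium signal above about 50% at the single tested concentration, limit read from the data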
Each line names hits and unclear results; the compound was inactive in the other large screens.

Cc1c(Cl)c([N+](=O)[O-])nn1CCCC(=O)Nc1cc(Oc2ccccc2)cc([N+](=O)[O-])c1	CRFBP-R2 block 58.7
NC(=O)c1c(N)[nH]c(C(=O)c2ccccc2)c1-c1ccccc1C(F)(F)F	none (no result: CRFR2-BP ag, CRFBP-R2 block)
COc1ccc(N2CCCN(CC(=O)Nc3ccc(Cl)cc3)CC2)cc1	none (no result: CRFR2-BP ag, CRFBP-R2 block)
COC(=O)C1CSc2[nH]c(=O)sc2C1c1ccc(O)c(OC)c1 (stereo not drawn)	CRFBP-R2 block 77
CN1\C(=C/C=C/C=C/C=[N+](C)C)C(C)(C)c2ccccc21	Tn6 DDE FP 30.7
C[C@H](NC(=O)C[C@@H]1C[C@@H]2c3cc(NC(=O)C4CCC4)ccc3O[C@@H]2[C@@H](CO)O1)c1ccccc1	none (no result: CRFR2-BP ag, CRFBP-R2 block)
COc1c(Cl)cc(-c2noc(C)c2C(=O)NCc2ccc3c(c2)OCO3)cc1Cl	CRFR2-BP ag 71
NC(=O)C1CCN(c2nc(-c3ccc(Oc4ccccc4)cc3)cs2)CC1	none (no result: CRFR2-BP ag, CRFBP-R2 block)
O=C(COC(=O)CN1C(=O)c2ccccc2C1=O)Nc1ncc(Cl)cc1Cl	none
Cn1c(COc2ccccc2)nnc1SCC(=O)c1cccc([N+](=O)[O-])c1	CRFBP-R2 block 59
C=CCNC(=O)c1ccsc1N	Tn6 DDE FP 17 (no result: CRFR2-BP ag, CRFBP-R2 block)
CC(=O)Nc1ccc(Cl)c(C(N)=O)c1	none
Cc1ccc(Nc2nc(-c3c(C)nc4ccccn34)cs2)cc1	CRFBP-R2 block 66
CC(C)C[C@H]1COc2cccc(N3CCSCC3)c2S(=O)(=O)N1C	none (no result: CRFR2-BP ag, CRFBP-R2 block)
O=C(CCc1ccccc1)N[C@H]1[C@@H](OC(=O)c2cccnc2)CCC[C@@]12C(=O)N(Cc1ccccc1)c1ccccc12	none (no result: CRFR2-BP ag, CRFBP-R2 block)
CC(C)OC(=O)c1ccc(NC(=O)c2ccccc2)cc1	none
CCOC(=O)[C@@]12CN(C(=O)OC(C)(C)C)CC=C1N(Cc1ccc(OC)cc1)C(=O)[C@H]2CC(=O)NCCc1ccccc1OC	none (no result: CRFR2-BP ag, CRFBP-R2 block)
Cc1cc(C)cc(N=Cc2[nH]c3ccc(Br)c(Cl)c3c2O)c1	CRFR2-BP ag 197
CN(C)c1ccc(CC(=O)N2CCCC(c3cc(C(=O)Nc4ccc5c(c4)OCO5)no3)C2)cc1 (stereo not drawn)	none (no result: CRFR2-BP ag, CRFBP-R2 block)
CCc1ccc(N2C(=O)c3sc4nnc(C)c(=O)n4c3C2=O)cc1	none
O=C(Nc1ccc2c(c1)OCO2)O[C@@H]1CC[C@@]23CCCN2C(=O)CCC[C@H]3C1	none (no result: CRFR2-BP ag, CRFBP-R2 block)
COc1ccc(C(=O)NC(=S)NNC(=O)c2ccccc2C)cc1	CRFR2-BP ag 116.1
COC(=O)C[C@@H]1CC[C@@H]2[C@H](COc3ccc(NC(=O)Nc4c(C)noc4C)cc3C(=O)N2C)O1	none (no result: CRFR2-BP ag, CRFBP-R2 block)
CCC(=O)/C=C1/Sc2ccc(OC)cc2N1CC	none
CCOc1cc(C)ccc1OCc1nnc(SCC(=O)c2cccc([N+](=O)[O-])c2)n1C	CRFBP-R2 block 56
Cc1cc2[nH]c(=O)cc(-c3ccccc3)n2n1	none
CN(C)c1ccc(/C=C2\Oc3ccc(C#Cc4cccc(N)c4)cc3C2=O)cc1	CRFR2-BP ag 80 (no result: Tn6 DDE FP, DDE Tn7 FP inh)
Cc1ccc(CN2CCN(C3CCC3)CC2CCO)cc1 (stereo not drawn)	none
CCn1c(=O)c(C(=O)NCc2ccccc2Cl)c(O)c2ccccc21	none
O=C(NCc1ccc(F)cc1)c1cccc2c1C(=O)c1ccc(N3CCC(Cc4ccccc4)CC3)cc1S2(=O)=O	CRFR2-BP ag 126
O=C(Nc1c(-c2ccccc2)nc2ncccn12)C1CC1	none (no result: CRFR2-BP ag, CRFBP-R2 block)
CC(C)OC(=O)CC(=O)c1sc2nc3c(cc2c1N)CN(C)CC3	CRFR2-BP ag 103 (no result: Tn6 DDE FP, DDE Tn7 FP inh)
CC1=NOC(=O)/C1=C\c1ccc(-c2cccc(Cl)c2)o1	CRFR2-BP ag 63.6 (no result: Tn6 DDE FP, DDE Tn7 FP inh)
COc1ccc(C(=O)Nc2ccc3nc4n(c(=O)c3c2)CCCCC4)cc1OC	CRFBP-R2 block 62
CCN(CC)C(=O)CC[C@@H]1CC[C@]2(CCCN(C(=O)c3cccnc3)C2)O1	none (no result: CRFR2-BP ag, CRFBP-R2 block)
Cc1ccc(S(=O)(=O)N2[C@@H](c3ccc(Br)cc3)C(C(=O)O)=CC[C@H]2c2cccc(C)c2)cc1	CRFBP-R2 block 86
COc1ccc(NC(=O)COC(=O)Cn2nnc3ccccc32)cc1	none
COc1ccc(NC(=O)N2CCCC2C(=O)NCC2CCCCC2)cc1 (stereo not drawn)	none
COc1cccc(C(=O)Nc2ccc(NC(=O)C3C4C=CC(C4)C3C(=O)O)cc2)c1 (stereo not drawn)	none
CCSc1nsc(NC(=O)Nc2cccc(F)c2)n1	CRFR2-BP ag 52.0
CCOC(=O)Cn1cc(CN2CCS(=O)(=O)N(Cc3ccc(C)cc3)C(C(=O)OC)C2)nn1 (stereo not drawn)	none (no result: CRFR2-BP ag, CRFBP-R2 block)
O=S(=O)(CC1NCc2ccccc21)NCCc1ccccc1 (stereo not drawn)	none (no result: CRFR2-BP ag, CRFBP-R2 block)
O=C(O)c1cccc2c1C(=O)N(Cc1ccccc1)C2	CRFBP-R2 block 63
Cc1ccc2nc(CC(O)(c3ccccc3)c3ccccc3)ccc2c1	none
COc1ccccc1N(C)S(=O)(=O)c1ccc(C)c(C(=O)NCc2ccccn2)c1	none
COc1ccc(C2Nc3ccc(Br)cc3C(c3ccccc3)N2CC(=O)O)cc1 (stereo not drawn)	CRFBP-R2 block 87
Cn1ccc(C(=O)Nc2sc3c(c2C(N)=O)CCCCC3)n1	CRFBP-R2 block 78
O=C(NCc1ccccc1C(F)(F)F)c1cccc2c1C(=O)c1ccc(N3CCCCC3)cc1S2(=O)=O	CRFR2-BP ag 76
Cc1ccc(C=Nn2c(-c3n[nH]c4c3CCC4)n[nH]c2=S)o1	none (no result: CRFR2-BP ag, CRFBP-R2 block)
C[C@H]1[C@@H](NCC2CCCCC2)CC[C@@]23CCCN2C(=O)CCC[C@@H]13	none (no result: CRFR2-BP ag, CRFBP-R2 block)
CC(C)C[C@H]1COc2cccc(F)c2S(=O)(=O)N1Cc1cn(CCC2OCCO2)nn1	none (no result: CRFR2-BP ag, CRFBP-R2 block)
NC1=[N+](Cc2ccccc2)C[C@H]2C(=C3CCCC[C@H]3n3c(=O)n(-c4ccccc4)c(=O)n32)N1	none (no result: CRFR2-BP ag, CRFBP-R2 block)
COc1cc(/C=C2\SC(=Nc3ccc(Cl)c(C(=O)O)c3)NC2=O)c(Br)c(Br)c1O	CRFR2-BP ag 201.2
COc1cc(C2C=C(c3cccs3)Nc3ncnn32)cc(OC)c1OC (stereo not drawn)	CRFR2-BP ag 221 (no result: Tn6 DDE FP, DDE Tn7 FP inh)
CN1CCc2c(sc(NC(=O)c3ccc(S(=O)(=O)N4CCCCCC4)cc3)c2C(N)=O)C1	CRFR2-BP ag 127 (no result: Tn6 DDE FP, DDE Tn7 FP inh)
COc1ccc(-c2nnc(SCc3c(F)cccc3F)n2N)cc1	none (no result: CRFR2-BP ag, CRFBP-R2 block)
CCOc1ccc(N=c2scc(-c3ccc(OC)cc3)n2CCO)cc1	CRFBP-R2 block 80
CC(=O)N/N=C/c1cc(C(C)C)cc(/C=N/NC(C)=O)c1O	CRFR2-BP ag 92
CCCN1CCc2c(sc(NC(=O)c3ccc(S(=O)(=O)N(C)c4ccccc4)cc3)c2C(=O)NC)C1	CRFR2-BP ag 63
Cn1c(=O)c(C(=O)NCc2ccccc2Cl)c(O)c2ccccc21	CRFBP-R2 block 65
CC1CCN(c2ccc3c(c2)S(=O)(=O)c2cccc(C(=O)NCc4ccc(F)cc4)c2C3=O)CC1	CRFR2-BP ag 85
O=C(NCCc1ccccc1)OCc1cn(Cc2cccc(Cl)c2)nn1	none (no result: CRFR2-BP ag, CRFBP-R2 block)
O=C(CN1CCc2onc(-c3ccc(-n4cc(COc5ccc([N+](=O)[O-])cc5)nn4)cc3)c2C1=O)N1CCOCC1	none (no result: CRFR2-BP ag, CRFBP-R2 block)
Cc1cc(Br)ccc1NC(=O)CNC(=O)Cn1ncc(Cl)c(Cl)c1=O	CRFBP-R2 block 87
